Columns and labels:
Format in all cases: functional, cell-based
A549 = assay: Cytotoxicity against human A549 cells by MTT method
Procedure, shortened: (§1)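 MTT colorimetric read-out of cell viability, expressed as IC50 in µg/mL. Human tumour lines by origin: A549 lung adenocarcinoma, BGC-823 stomach cancer, MCF-7 breast cancer, Bel7402 hepatoma, HCT-8 colon cancer.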

BGC-823 = assay: Cytotoxicity against human BGC823 cells by MTT method; procedure, shortened: as §1
Bel-7402 = assay: Cytotoxicity against human Bel7402 cells by MTT method; procedure, shortened: as §1
HCT-8 = assay: Cytotoxicity against human HCT8 cells by MTT method; procedure, shortened: as §1
MCF7 = assay: Cytotoxicity against human MCF7 cells by MTT method; procedure, shortened: as §1

Measured: IC50

CC(C)[C@@H]1CC[C@@H](C)[C@]2(O)CC(=O)C=C12
> 10 mg/L: all assays above

CC(C)[C@@H]1CC[C@@H](C)[C@@]2(O)CC(=O)C=C12
> 10 mg/L: all assays above

CC(C)[C@H]1CC[C@H](C)C2=CC(=O)C[C@@]21O
> 10 mg/L: all assays above

CC(C)[C@@H]1CC[C@@H](C)[C@]2(O)CCC(=O)C=C12
> 10 mg/L: all assays above

— ChEMBL document CHEMBL1141797, “Norsesquiterpenes from the brown alga Dictyopteris divaricata” (J Nat Prod, 2005)
